Data set [1] has as its system Leishmania infantum. Put plainly: Antipromastigote activity against Leishmania infantum. It is filed as functional, organism-based. In a few lines:
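L. infantum MHOM/FR/78/LEM75 late log-phase promastigotes in phenol-red-free RPMI with 12% foetal calf serum and 10% Alamar Blue. Concentration range added to duplicate cultures, final DMSO below 5%. Incubated 48 h at 25 C. Alamar Blue reduction read by absorbance at 570 and 630 nm. IC50 = concentration giving 50% reduction of Alamar Blue versus control.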

The subject of data set [2] is THP-1. The experiment in a line: Cytotoxicity against human THP1 cells. The format is cell-based. A digest of the protocol:
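Late log-phase human monocytes in RPMI with 10% Alamar Blue and 10% foetal calf serum. Concentration range in duplicate cultures, final DMSO below 5%. Incubated 72 h at 37 C, 5% CO2. Alamar Blue reduction measured as absorbance at 570 and 630 nm. IC50 based on reduction relative to control culture.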

Data set [3] deals with Leishmania infantum. Put plainly: Antiamastigote activity against Leishmania infantum. The format is functional, organism-based.
Data set [4] can be described thus: Binding affinity to DNA by DNA-methyl green bioassay. On the set-up: species or system Homo sapiens. A digest of the protocol: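 Absorbance at 630 nm read at start and after 24 h dark at room temperature. Readings corrected for initial value, normalized to untreated complex. IC50 = 50% drop in DNA-related absorbance.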
The nature of data set [5]: Toxicity in human macrophages. The following applies: macrophage. It is filed as cell-based.

Among the data in ChEMBL document CHEMBL1147976 (Eur J Med Chem, 2007) are IC50 and Activity values, retold here.

Structures are written as SMILES.

For the molecule `COc1ccc(C(=O)Nc2ccc3cc4ccc(NC(=O)c5ccc(OC)cc5)cc4nc3c2)cc1`, the IC50 (commonly the midpoint of a concentration-inhibition curve) in data set [1] was 4.8 µM; in data set [2], 13.4 µM; in data set [3], 1.1 µM; in data set [4], greater than 250 µM.

With `CCCC(=O)Nc1ccc2cc3ccc(NC(=O)CCC)cc3nc2c1`, the IC50 came to 46.7 µM in data set [1], 18.9 µM in data set [2], 12.8 µM in data set [3] and 102 µM in data set [4].

For `CC(=O)Nc1ccc2cc3ccc(NC(=O)c4ccccc4)cc3nc2c1`, the IC50 in data set [1] is 186 µM; in data set [2] it was 5.4 µM; in data set [4], greater than 250 µM. Also, the Activity result in data set [5] was “Toxic”.

Consider `CCC(=O)Nc1ccc2cc3ccc(NC(=O)CC)cc3nc2c1`, for which the IC50 is 160 µM in data set [1], 23.2 µM in data set [2], 7.7 µM in data set [3] and 171 µM in data set [4].

With `CC(=O)Nc1ccc2cc3ccc(NC(C)=O)cc3nc2c1`, the IC50 in data set [1] was 342 µM; in data set [2] it was 738 µM; in data set [3], 4.5 µM; in data set [4], greater than 250 µM.

For `COc1ccc(C(=O)Nc2ccc3cc4ccc(NC(C)=O)cc4nc3c2)cc1`, the IC50 in data set [1] is 86.9 µM; in data set [2] it was 1.76 µM; in data set [4], greater than 250 µM. Moreover, the Activity result in data set [5] is recorded as “Toxic”.

`O=C(Nc1ccc2cc3ccc(NC(=O)c4ccccc4)cc3nc2c1)c1ccccc1`: the IC50 in data set [1] was 4.31 µM; in data set [2] it was 110 µM; in data set [3] it was 1.1 µM; in data set [4] it was greater than 250 µM.

In the case of `O=C(Nc1ccc2cc3ccc(NC(=O)c4ccc(Cl)cc4)cc3nc2c1)c1ccc(Cl)cc1`, the IC50 was 0.11 µM in data set [1], 2.49 µM in data set [2], 0.2 µM in data set [3] and greater than 250 µM in data set [4].

On to `COc1ccc(C(=O)Nc2ccc3cc4ccc(NC(=O)c5ccc(OC)c(OC)c5)cc4nc3c2)cc1OC`, for which the IC50 in data set [1] is 16.1 µM; in data set [2] it was 26.8 µM; in data set [3], 0.8 µM; in data set [4], greater than 250 µM.

As for `C[C@@H]1[C@H](O)[C@@H](C)/C=C/C=C/C=C/C=C/C=C/C=C/C=C/[C@H](O[C@@H]2O[C@H](C)[C@@H](O)[C@H](N)[C@@H]2O)C[C@@H]2O[C@](O)(C[C@@H](O)C[C@@H](O)[C@H](O)CC[C@@H](O)C[C@@H](O)CC(=O)O[C@H]1C)C[C@H](O)[C@H]2C(=O)O` [AMPHOTERICIN B], the results for the IC50 in data set [1], in data set [2] and in data set [3] were 0.38 µM, 154 µM and 0.14 µM, respectively.

Regarding `CC(=O)Nc1ccc2cc3ccc(NC(=O)c4ccc(F)cc4)cc3nc2c1`, the IC50 is 133 µM in data set [1], 1.1 µM in data set [2], 0.67 µM in data set [3] and greater than 250 µM in data set [4].

For `Nc1ccc2cc3ccc(N)cc3nc2c1` [PROFLAVINE], the IC50 in data set [1] was 1.3 µM; in data set [2], 2.21 µM; in data set [3] it was 0.12 µM; in data set [4] it was greater than 250 µM.

For `COc1cccc2c1C(=O)c1c(O)c3c(c(O)c1C2=O)C[C@@](O)(C(=O)CO)C[C@@H]3O[C@H]1C[C@H](N)[C@H](O)[C@H](C)O1` [DOXORUBICIN], in data set [4], the IC50 amounted to 1.38 µM.

With `CC(=O)Nc1ccc2cc3ccc(NC(=O)c4ccc(Cl)cc4)cc3nc2c1`, the IC50 in data set [1] is 11.5 µM; in data set [2] it was 1.9 µM; in data set [3] it was 2.9 µM; in data set [4], greater than 250 µM.

For `CC(=O)Nc1ccc2cc3ccc(N)cc3nc2c1`, the IC50 was determined as 90.8 µM in data set [1], 4.7 µM in data set [2] and 59.1 µM in data set [4]. Also, in data set [5], the Activity entry is listed as “Toxic”.

`COc1ccc(C(=O)Nc2ccc3cc4ccc(NC(C)=O)cc4nc3c2)cc1OC`: the IC50 was 203 µM in data set [1], 2.1 µM in data set [2], 1.3 µM in data set [3] and greater than 250 µM in data set [4].

For the molecule `O=C(Nc1ccc2cc3ccc(NC(=O)c4ccc(F)cc4)cc3nc2c1)c1ccc(F)cc1`, the IC50 in data set [1] was 1.7 µM; in data set [2] it was 0.77 µM; in data set [3], 0.03 µM; in data set [4], greater than 250 µM.
